Bioassay records from PubChem.
APP 5UTR inh: inhibitors of APP translation via 5'UTR reporter, primary screen, APP 5'UTR luciferase, SH-SY5Y cells; AID 1285, 2008; 0.82% of 190,000 active; SH-SY5Y APP 5'UTR-luciferase reporter, luminescence; inhibition, % at 2 µM;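 active means inhibition above a set limit, derived from the sample mean plus 3 SD, cut at about 45% in these data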
STAT1 act: STAT1 signaling activators, primary screen, cell-based, HTS, luciferase reporter | NIH 3T3 STAT1-luciferase reporter, IFN-gamma, luminescence; 100% = IFN-gamma alone, no compound | activation (% of control), % at 5.5 µM | 2.6% of 200,000 active | AID 932, 2007;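 active means activation above the screen-wide mean activation plus 3 SD, cut at about 130% in these data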
FLuc stim CS: FLuc activators, initial screening, artefact control for FLuc-dependent activation tests, biochemical, ATPlite luminescence. Luciferin 4-monooxygenase (Photinus pyralis), P08659. ATPlite luciferase biochemical, 10 min; 0 = ATP-free wells, 1 = DMSO control. activation factor at 10 µM. 200,000 tested, under 10 active. AID 1027, 2008;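 active means luciferase activation factor, scaled between plate controls, of at least 2 with compound at 10 µM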
Target sequence (P08659 whole entry, looked up): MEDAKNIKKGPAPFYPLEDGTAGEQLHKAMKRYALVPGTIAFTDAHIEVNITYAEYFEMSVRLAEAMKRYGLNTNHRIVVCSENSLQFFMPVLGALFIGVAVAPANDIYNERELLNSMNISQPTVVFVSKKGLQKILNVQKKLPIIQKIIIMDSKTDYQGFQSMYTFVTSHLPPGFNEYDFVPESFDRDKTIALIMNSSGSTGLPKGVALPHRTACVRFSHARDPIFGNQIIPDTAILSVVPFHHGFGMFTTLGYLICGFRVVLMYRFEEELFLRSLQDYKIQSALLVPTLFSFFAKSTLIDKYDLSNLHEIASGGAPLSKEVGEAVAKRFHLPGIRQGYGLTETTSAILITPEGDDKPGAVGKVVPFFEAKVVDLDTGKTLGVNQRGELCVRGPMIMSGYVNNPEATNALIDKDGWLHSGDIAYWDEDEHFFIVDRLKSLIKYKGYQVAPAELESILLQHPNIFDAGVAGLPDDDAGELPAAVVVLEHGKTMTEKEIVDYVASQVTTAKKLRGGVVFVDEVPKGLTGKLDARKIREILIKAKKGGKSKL
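Assay system: Luciferase/luciferin detection reagent, cell-free biochemical luciferase assay / Read-out: luciferase activation / Benchmarks: No-ATP low control, compound-free enzyme-plus-ATP high control / Medium: PBS buffer for ATP / Detection: luminescence measurement of luciferase light output / Schedule: 10 min at ambient temperature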
NF-kB neuron act: activators of NF-kB expression in neurons, primary screen, cell-based, HTS; 1.6% of 190,000 active; human neuronal cells, NF-kB reporter expression; hits give high values; fold change at 12.5 µM; in the data active means fold change above about 3.3
APP 5'UTR act: activators of APP 5'UTR luciferase reporter, primary screen, SH-SY5Y cells; SH-SY5Y APP 5'UTR luciferase reporter, luminescence; zero percent = DMSO vehicle wells; activation, % at 2 µM; 1% of 190,000 active;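 active means activation above a set limit, based on mean plus 3 SD of controls, cut at about 140% in these data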
FLuc inh counter: firefly luciferase enzyme inhibitors, primary screen, artefact control for luciferase-based inhibitor screens, biochemical, luminescence, ATPLite. Luciferin 4-monooxygenase (Photinus pyralis), P08659. 10 min. inhibition, % at 10 µM. 1.5% of 200,000 active;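 active means inhibition above about 50% when tested at 10 µM, limit read from the data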
STAT1 act conf: STAT1 signaling activators, confirmation, cell-based, HTS, luciferase reporter; NIH 3T3 STAT1-luciferase reporter, IFN-gamma potentiation, luminescence; 100% = IFN-gamma EC80 alone, no compound; 97% of 1,200 active; AID 1262, 2008; activation (% of control), % at 5.7 µM; shares compounds with STAT1 act;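 active means activation above a set limit carried over from the earlier primary STAT1 screen, cut at about 140% in these data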
NFkB act STAT1ct: NF-kB reporter activators, TNF-alpha stimulated, counter-screen for STAT1 activator project, cell-based, HEK293T, luciferase luminescence. shares compounds with STAT1 act. 100% = TNF-alpha with vehicle only. activation (% of control), % at 5.7 µM. 43% of 1,200 active. AID 1306, 2008;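 active means activation above the mean of solvent-only control wells plus 3 SD, set per campaign, cut at about 130% in these data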;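 further: TNF-alpha given at a submaximal dose yielding about 80% of full reporter signal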
STAT3 act STAT1c: STAT3 reporter activation by STAT1 hits, confirmation, counter-screen for STAT1 activator project, U3A cells, luciferase, luminescence. shares compounds with STAT1 act. IL-6; cells lack STAT1; 100 = IL-6 alone, no compound effect. activation (% of control), % at 5.7 µM. 46% of 1,200 active. AID 1316, 2008;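 active means activation above the solvent-only control well mean plus 3 SD, set per plate batch, cut at about 110% in these data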;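 further: higher means more STAT3 reporter activation so hits are non-selective activators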
Numbers stand for hits; i = inactive; nt = no result shown. Hits are enriched below; roughly 4.8% of the tested compounds scored in any of these assays.

SMILES	APP 5UTR inh	STAT1 act	FLuc stim CS	NF-kB neuron act	APP 5'UTR act	FLuc inh counter	STAT1 act conf	NFkB act STAT1ct	STAT3 act STAT1c
CCOC(=O)c1ccc2nc(NC(C)=O)sc2c1	i	161	i	i	i	i	168	i	i
COc1ccccc1N/C=C/C(=C(C#N)C#N)N(C)C	i	i	i	i	i	i	nt	nt	nt
O=C(OCc1csc(-c2ccccc2)n1)c1cccs1	i	152.4	i	i	i	i	181.0	i	i
COc1ccc(Cn2c(C3CC3)nc3ccc(NC(=O)c4ccco4)cc3c2=O)cc1	i	151.5	i	i	i	i	183.0	i	140.1
Cc1ccc(/C=N/N=C/c2ccc(C)s2)s1	i	177.1	i	10.5	177.9	73.9	238.4	i	i
CCOC(=O)c1sc2nc(C)cc(-c3ccccc3)c2c1N	i	i	i	i	i	i	nt	nt	nt
Cc1ccc(C2=Nc3cccnc3C(c3ccccc3)=NN2)cc1	i	156.4	i	i	i	i	201.8	142.7	114.8
N#CC1(c2ccc(NC(=O)c3ccccc3F)cc2)CCCC1	i	161.3	i	10.7	144.6	64.0	228.3	i	i
CCOC(=O)c1c(C)[nH]c(N=Nc2cccc(OC)c2)c1C	i	198	i	i	253	i	235	144	i
O=C(O)c1cc(N/N=C/C=C/c2ccccc2)ccc1Cl	i	158	i	6.1	179	i	210	152	127
Cc1ccccc1NC(=O)c1ccc(-n2cncn2)nc1	i	i	i	i	i	i	nt	nt	nt
Cc1cccn2c(CNC3CCCc4ccccc43)c(C(=O)N3CCCCC3)nc12 (stereo not given)	i	i	i	i	i	i	nt	nt	nt
O=C(CN1C(=O)c2ccccc2C1=O)OCN1C(=O)c2ccccc2C1=O	i	i	nt	nt	i	nt	nt	nt	nt
CCOC(=O)C(C)Oc1cccc2c(=O)n(CC(=O)N3CCN(C(=O)OCC)CC3)ccc12 (stereo not given)	i	i	i	i	i	i	nt	nt	nt
COC(=O)CSc1nc2cc(C)ccc2cc1C#N	i	156	i	6.3	138	i	224	142	i
COc1cccc(N(C(=O)c2nc3nccc(C)n3n2)c2nc3ccccc3s2)c1	i	173	i	6	190	i	230	177	114
COc1ccc(C(=O)NCCNC(=O)c2cc(OCC(F)(F)F)ccc2OCC(F)(F)F)cc1	i	i	i	i	i	i	nt	nt	nt
Cc1ccc(/C=C/C(=O)N2CCCC(C)C2)cc1 (stereo not given)	i	168	i	4.5	i	75	193	i	i
Clc1ccc2nc(N3CCCCC3)sc2c1	i	166.0	i	4.87	173.0	i	207.5	137.9	i
O=c1[nH]c2ccccc2nc1/C=C/c1ccc(F)cc1	i	158.6	i	i	i	68.4	165.8	i	i
O=C(Cc1ccccc1)NCCC1=CCCCC1	i	i	i	i	i	i	nt	nt	nt
Cc1ccsc1/C=N/NC(=O)c1sccc1C	i	153.3	i	i	135.9	i	173.4	i	111.7
C/C(=N/NC(=O)CCCOc1ccc(Cl)cc1Cl)c1ccc(C)o1	i	i	i	i	i	i	nt	nt	nt
O=C(NCCC1=CCCCC1)c1ccc([N+](=O)[O-])cc1	i	150.8	i	4.85	159.9	i	189.3	i	160.5
Cc1cc(C)n2nc(-c3ccc(F)cc3)nc2n1	i	i	i	i	i	i	nt	nt	nt
SMILES	APP 5UTR inh	STAT1 act	FLuc stim CS	NF-kB neuron act	APP 5'UTR act	FLuc inh counter	STAT1 act conf	NFkB act STAT1ct	STAT3 act STAT1c
CNc1nc(N)nc(OC(C(F)(F)F)C(F)(F)F)n1	i	i	i	i	i	i	nt	nt	nt
O=C(Nc1ccon1)c1ccc(OC2CCCC2)cc1	i	154.6	i	4.48	i	58.8	166.3	i	113.6
Cc1nc(-c2ccc3c(c2)OCCO3)cs1	i	i	i	i	i	i	nt	nt	nt
CN=c1c([N+](=O)[O-])nn(-c2ccc3c(c2)OCCO3)n1O	i	i	i	i	i	i	nt	nt	nt
COCCCN=Cc1c(C)[nH]n(-c2ccc(Br)c(C)c2)c1=O	i	165	i	i	147	i	250	i	i
Cc1ccc(C(=O)COc2ccccc2C(=O)Nc2ccccc2)cc1	i	i	i	i	i	i	nt	nt	nt
CC(=O)Nc1nc2ccc(Br)cc2s1	i	174	i	i	i	i	205	141	112
Nc1nn(-c2ccccc2)c(N)c1N=Nc1ccccc1	i	202.5	i	8.05	i	51.0	228.1	i	115.4
CN(C)CCNCCCOc1ccccc1-c1ccccc1	i	i	i	i	i	i	nt	nt	nt
O=C(c1cnn2c(C(F)F)cc(-c3ccccc3)nc12)N1CCc2ccccc21	i	i	i	i	i	i	nt	nt	nt
Cc1ccc2[nH]c(-c3cccc(N)c3)cc2c1	i	183	i	i	152	i	213	146	i
C/C(=N\NC(=O)c1ccco1)c1ccc(NC(=O)c2cccs2)cc1	i	154	i	i	i	i	i	i	i
Cc1cccc2cc3c(N)c(C(=O)N4CCOCC4)sc3nc12	84.6	157.0	i	i	i	i	159.9	i	124.5
C(=N\N=C\c1ccccc1)/c1ccccc1	i	158	i	i	i	79	186	145	i
CCNc1nc(NC(C)C)nc(Oc2ccc(/C=N/O)cc2)n1	i	i	i	i	i	i	nt	nt	nt
Cc1nc2c(N=Nc3ccccc3F)c(N)nn2c(N)c1C#N	i	166.0	i	i	i	i	146.0	i	123.4
O=C(O)c1ccc(NCCc2ccc(Cl)cc2)c([N+](=O)[O-])c1	i	i	i	i	i	i	nt	nt	nt
Cc1cc(/C=C2/C(=O)N(C)C(=S)N2C)ccc1N1CCCC1	i	175	i	i	i	i	168	135	146
O=C(/C=C/c1ccccc1)Nc1ccc(N2CCCCC2)cc1	i	150.9	i	i	i	i	168.0	i	i
